Experimental data published in PubChem BioAssay.
Records with an inconclusive call do not appear.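 Rule for the calls, unless noted: active = viability at or below 27.92% in each of two runs, the all-compound median minus 4 SD; inconclusive = no clear call, values can overlap the other calls; inactive = the rest.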

Experiments:
[1] = S. cerevisiae growth inhibition in permissive medium (OD615), pilot counter-assay for S. cerevisiae lifespan shortening project, permissive growth control (AID 705;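 active = growth inhibition above 25% in both replicates, a cutoff set 3 SD above the mean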); settings: OD615, 24 h, at 10 µM, hits give high values
How it was run: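 System: S. cerevisiae with engineered DeaD lifespan system / Measured by: absorbance (optical density) at 615 nm / Read-out: reduction in yeast growth (OD615) / Times: 4 h cell pre-growth, 24 h exposure at 30 °C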

[2] = S. cerevisiae growth inhibition in restrictive medium, OD615, pilot screen, restrictive growth control, yeast lifespan reduction project (AID 706;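 active = growth inhibition above a set limit, 3 SD over mean compound inhibition, in both replicates, cut at about 43% in these data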;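 note: modified DeaD lifespan yeast strain shifted to restrictive glucose medium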); settings: OD615, 48 h, at 10 µM, hits give high values
How it was run: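 System: Engineered S. cerevisiae DeaD strain | Buffer or medium: Glucose-based CSMM-D restrictive medium | Schedule: 4 h pre-incubation, 48 h exposure at 30 °C | Technique: Optical density at 615 nm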

[3] = doxorubicin toxicity protection in MRP-1 cells – H69AR cells, CellTiter-Glo, duplicate, MRP-1 activator project, pilot screen (AID 807;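 active = viability increase at or above a cutoff of the median across tested compounds plus 3 SD, cut at about 8.5% in these data, passing the limit was not always enough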;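 note: compound pretreatment 18-22 h then 72 h combined with doxorubicin; 0% = doxorubicin alone and 100% = vehicle without doxorubicin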); settings: H69AR viability with doxorubicin, CellTiter-Glo luminescence; at 10 µM; hits give high values
[4] = viability of HCT116 without oncogenic beta-catenin – human colon tumor cells, pilot screen (AID 823;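 active = cell viability at or below a set limit in both duplicate runs, the limit being the all-compound median minus 4 SD, cut at about 23% in these data, passing the limit was not always enough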;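 note: 0% = wells killed by 20 µM Hyamine and 100% = untreated DMSO cell wells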); settings: HCT116 beta-catenin knockout viability, CellTiter-Glo, 60 h; at 10 µM; hits give low values
[5] = viability of PTEN-null HCT116 cells – cell-based, HCT116 clonal line, CellTiter-Glo, pilot screen (AID 824); settings: HCT116 PTEN-deleted viability, 60 h, at 10 µM, hits give low values;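 note: 0% = 20 µM Hyamine control and 100% = vehicle cell control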
[6] = RAM pathway blockade in budding yeast – dse1pr::URA3 reporter, 5-FOA selection, pilot screen (AID 869;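 active = inhibition over a set limit, the all-compound mean plus 3 SD, in both replicate runs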;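 note: 0% = DMSO wells with no growth and 100% = 10 µM 1-NA-PP1 with full growth; RAM network block rescues cells from 5-FOA so hits raise OD615 growth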); settings: S. cerevisiae dse1pr::URA3 5-FOA growth, OD615, 2 d; at 10 µM; hits give high values; strain carries analog-sensitive mutant Cbk1 kinase
[7] = RAM signaling pathway blockade in yeast – S. cerevisiae, Pdr1DBD-CYC8 efflux-inhibited sensitized strain, primary screen (AID 1298;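 active = RAM network inhibition above 8.4% in each of two replicates, 3 SD over the compound average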;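 note: 0% = DMSO untreated cells without growth and 100% = 10 µM 1-NA-PP1 full growth; higher means more yeast growth rescued from 5-FOA killing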); settings: S. cerevisiae cbk1-as DSE1-URA3 strain, 5-FOA growth OD615, 2 d; at 50 µM; hits give high values

CN(CC(=O)NCCC1=CCCCC1)S(=O)(=O)c1ccc2c(c1)c(=O)n(C)c(=O)n2C
inactive: growth inhibition [1] -7.74% | growth inhibition [2] -27.4% | viability increase [3] -1.64% | viability [4] 84.4% | viability [5] 76.8% | inhibition [6] 2.88% | RAM network inhibition [7] 4.5%

Cc1ccc(N2C(=O)c3ccccc3C2Nc2ccccc2F)nc1 (stereo not drawn)
inactive: growth inhibition [1] -7.38% | growth inhibition [2] -1.2% | viability increase [3] -1.31% | viability [4] 88.3% | viability [5] 90.8% | inhibition [6] 2.46% | RAM network inhibition [7] 10.5%

Cc1ccccc1N(CC(=O)NCCSCc1ccco1)S(C)(=O)=O
inactive: growth inhibition [1] -4.43% | growth inhibition [2] -7.72% | viability increase [3] -3.94% | viability [4] 93.1% | viability [5] 95.5% | inhibition [6] -0.58% | RAM network inhibition [7] 7.43%

CC1(C)CC(=O)C(C=NCc2cccnc2)=C(O)C1
inactive: growth inhibition [1] -10.7% | growth inhibition [2] -17.6% | viability increase [3] 0.64% | viability [4] 92.8% | viability [5] 98.8% | inhibition [6] 0.7% | RAM network inhibition [7] 4.76%

CCOCCCNC(=O)CN1C(=O)CSc2ccccc21
inactive: growth inhibition [1] -18.9% | growth inhibition [2] -6.29% | viability increase [3] -0.22% | viability [4] 101% | viability [5] 98.9% | inhibition [6] 1.49% | RAM network inhibition [7] 2.6%

CCCCOCCCNC(=O)Cc1cccs1
inactive: growth inhibition [1] -16.7% | growth inhibition [2] -10.3% | viability increase [3] -2.03% | viability [4] 91.8% | viability [5] 90% | inhibition [6] 0.465% | RAM network inhibition [7] 5.12%

CCOC(=O)c1c(N)sc2c(O)c(Br)ccc12
inactive: growth inhibition [1] -26.9% | growth inhibition [2] -1.8% | viability increase [3] -0.49% | viability [4] 104% | viability [5] 107% | inhibition [6] 1.01% | RAM network inhibition [7] 5.24%

O=C(Cn1ncc2c(=O)oc3ccccc3c21)NCC1COc2ccccc2O1 (stereo not drawn)
inactive: growth inhibition [1] 4.09% | growth inhibition [2] -10.9% | viability increase [3] -1.36% | viability [4] 103% | viability [5] 98.2% | inhibition [6] 2.72% | RAM network inhibition [7] 3.56%

Cc1c(C(=O)NCc2ccc3c(c2)OCO3)oc2ccccc12
inactive: growth inhibition [1] 1.35% | growth inhibition [2] 16% | viability increase [3] -0.04% | viability [4] 108% | viability [5] 98.9% | inhibition [6] -0.54% | RAM network inhibition [7] 5.64%

O=C(NCCN1CCOCC1)c1ccc(CS(=O)(=O)c2ccc(Br)cc2)o1
inactive: growth inhibition [1] 0.315% | growth inhibition [2] -7.27% | viability increase [3] -1.79% | viability [4] 99.5% | viability [5] 97.6% | inhibition [6] 1.31% | RAM network inhibition [7] 3.72%

COc1ccc(NC2c3ccccc3C(=O)N2Cc2ccco2)cc1OC (stereo not drawn)
inactive: growth inhibition [1] 6.53% | growth inhibition [2] 6.86% | viability increase [3] -3.63% | viability [4] 97.5% | viability [5] 89.7% | inhibition [6] 0.985% | RAM network inhibition [7] 3.72%

O=c1[nH]c2ccc(Cl)cc2c(-c2ccccc2)c1N1CCOCC1
inactive: growth inhibition [1] -4.65% | growth inhibition [2] -0.51% | viability increase [3] -3.04% | viability [4] 89.4% | viability [5] 88% | inhibition [6] 0.985% | RAM network inhibition [7] 1.15%

CC(C)n1c(C(O)c2ccccc2)nc2ccccc21 (stereo not drawn)
inactive: growth inhibition [1] -5.87% | growth inhibition [2] -13.6% | viability increase [3] 0.37% | viability [4] 97.6% | viability [5] 88.1% | inhibition [6] 1.4% | RAM network inhibition [7] 4.24%

CCN1CCn2c3c(c4cc(C)ccc42)CCCC31 (stereo not drawn)
inactive: growth inhibition [1] -4.94% | growth inhibition [2] -6.53% | viability increase [3] -2.11% | viability [4] 80.1% | viability [5] 74.9% | inhibition [6] 0.895% | RAM network inhibition [7] 0.21%

CCC(=O)N=c1sc2c(OC)ccc(OC)c2n1C
inactive: growth inhibition [1] -7.02% | growth inhibition [2] -7.99% | viability increase [3] -4.85% | viability [4] 92.4% | viability [5] 91.2% | inhibition [6] 1.68% | RAM network inhibition [7] 2.04%

O=C(CCNS(=O)(=O)c1cccc2nsnc12)NC1CCCc2ccccc21 (stereo not drawn)
inactive: growth inhibition [1] -9.18% | growth inhibition [2] -13.1% | viability increase [3] -4.33% | viability [4] 88.2% | viability [5] 90.3% | inhibition [6] 1.23% | RAM network inhibition [7] 0.26%

CCOC(=O)c1ccc(N2C(=O)CC(SCC(N)C(=O)OCC)C2=O)cc1 (stereo not drawn)
inactive: growth inhibition [1] -4.09% | growth inhibition [2] -7.37% | viability increase [3] -2.49% | viability [4] 102% | viability [5] 85.6% | inhibition [6] 1.47% | RAM network inhibition [7] 3.7%

Cc1ccc(-n2c3c(cc(C(=O)N4CCN(C)CC4)c2=O)C(=O)CC(C)(C)C3)cc1
inactive: growth inhibition [1] -21.9% | growth inhibition [2] -9.49% | viability increase [3] 0.41% | viability [4] 101% | viability [5] 96.6% | inhibition [6] 1.48% | RAM network inhibition [7] 2.1%

CC(=O)CC(=O)Nc1cccc2c1CCCC2
inactive: growth inhibition [1] -1.4% | growth inhibition [2] -1.66% | viability increase [3] -1.76% | viability [4] 92.6% | viability [5] 91.5% | inhibition [6] -0.665% | RAM network inhibition [7] 1.72%

O=C(CCCc1c[nH]c2ccccc12)N1CCN(c2ccc(N3CCOCC3)nn2)CC1
inactive: growth inhibition [1] -2.69% | growth inhibition [2] -3.36% | viability increase [3] -1.4% | viability [4] 102% | viability [5] 105% | inhibition [6] 0.485% | RAM network inhibition [7] -0.41%

CCCCn1c(C(C)NC(=O)CC)nc2ccccc21 (stereo not drawn)
inactive: growth inhibition [1] -12.9% | growth inhibition [2] -3.19% | viability increase [3] -3.16% | viability [4] 92.2% | viability [5] 92.7% | inhibition [6] 0.01% | RAM network inhibition [7] -0.63%

CC(C)(C)NC(=O)CSc1nccn1Cc1ccccc1
inactive: growth inhibition [1] -11.7% | growth inhibition [2] -5.1% | viability increase [3] -1.52% | viability [4] 95.9% | viability [5] 93% | inhibition [6] 1.66% | RAM network inhibition [7] 4.82%

CCOC(=O)c1ccc(NC(=O)CSc2nc(C)cc(=O)[nH]2)cc1
inactive: growth inhibition [1] -7.82% | growth inhibition [2] 8.13% | viability increase [3] -1.06% | viability [4] 98.5% | viability [5] 100% | inhibition [6] -0.79% | RAM network inhibition [7] 0.78%

Cc1cc2nsnc2c(S(=O)(=O)NCC(=O)O)c1C
inactive: growth inhibition [1] -7.75% | growth inhibition [2] -1.79% | viability increase [3] 1.73% | viability [4] 100% | viability [5] 102% | inhibition [6] 2.25% | RAM network inhibition [7] 0.2%
